Measured values: PMC6231235 (Science translational medicine, 2017)

Test system: human FXa
Assay: In vitro neutralization of anti-FXa activity by protamine
Type: biochemical
Conditions: sample at 25 x IC50, protamine 0 to 90 μg/ml
Summary of the method: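 Human plasma is combined with a fixed test-compound stock set per construct and protamine chloride in PBS (0 to 90 μg/ml solutions), then held 5 min at room temperature. The mixture then goes into the chromogenic anti-FXa assay: human FXa for 4 min at room temperature, S-2765 substrate, and A405 read continuously for 5 min.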

CO[C@H]1O[C@H](COS(=O)(=O)O)[C@@H](O[C@@H]2O[C@@H](C(=O)O)[C@@H](O[C@H]3O[C@H](COS(=O)(=O)O)[C@@H](O[C@@H]4O[C@H](C(=O)O)[C@@H](O[C@H]5O[C@H](COS(=O)(=O)O)[C@@H](O)[C@H](O)[C@H]5NS(=O)(=O)O)[C@H](O)[C@H]4O)[C@H](OS(=O)(=O)O)[C@H]3NS(=O)(=O)O)[C@H](O)[C@H]2OS(=O)(=O)O)[C@H](O)[C@H]1NS(=O)(=O)O [Fondaparinux]
neutralization of anti-FXa activity by protamine in vitro: completely insensitive
